Data published in ChEMBL document CHEMBL4837237, “Broomeanamides: Cyclic Octapeptides from an Isolate of the Fungicolous Ascomycete Sphaerostilbella broomeana from India” (J Nat Prod, 2021).
Values after ≈ are worked out from the molar mass of the structure shown. Active and inactive are the calls of the source. The calls are words filed in the database; no cut-off is given here. Square brackets hold non-standard residues; d marks the D form. Peptide text beside a SMILES is read from it. ξ: configuration not given here. NMeF = CN[C@@H](Cc1ccccc1)C(=O)O; Ile(3ξ) = CCC(C)[C@H](N)C(=O)O; NMeL = CN[C@@H](CC(C)C)C(=O)O; NMeV = CN[C@H](C(=O)O)C(C)C

How the values were obtained:
[1] = test system: Staphylococcus aureus; experiment: Antibacterial activity against Staphylococcus aureus ATCC 29213 assessed as bacterial growth inhibition at 50 ug/disk measured after 24 to 72 hrs by disk diffusion assay; format: functional, organism-based; details: time 24-72 hrs
In short: (§1)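 Agar disk diffusion. Inoculum suspension (1–3 mL) mixed into 100 mL autoclaved medium cooled to 45 °C: yeast malt agar for the yeast, tryptic soy agar for the bacterium. Poured as 5 mL plates. 6.25 mm paper disks loaded with 50 μg sample, solvent evaporated. Incubated at room temperature 24–72 h. Amphotericin or gentamicin at 25 μg/disk as positive controls.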

[2] = test system: Candida albicans; experiment: Antifungal activity against Candida albicans ATCC10231 assessed as fungal growth inhibition at 50 ug/disk measured after 24 to 72 hrs by disk diffusion assay; format: functional, organism-based; details: time 24-72 hrs; in short: as §1
[3] = test system: Staphylococcus aureus; experiment: Antibacterial activity against Staphylococcus aureus ATCC 43300 assessed as bacterial growth inhibition incubated for 24 hrs by alamarBlue dye based assay; format: functional
In short: (§2)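 Broth MIC, modified CLSI method. Overnight cultures diluted to OD600 0.8 in PBS, then 1000-fold in MOPS-buffered RPMI-1640. Exposed to serial dilutions from 0.25 to 128 μM. Growth read by adding 10% alamarBlue. S. aureus ATCC 43300: 24 h at 37 °C. C. albicans ATCC 10231: 48 h at 23 °C. C. neoformans H99: 48 h at 23 and at 37 °C. Controls: chlortetracycline + streptomycin (bacterium), amphotericin B (fungi).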

[4] = test system: Candida albicans; experiment: Antifungal activity against Candida albicans ATCC 10231 assessed as fungal growth inhibition incubated for 48 hrs by alamarBlue dye based assay; format: functional; in short: as §2
[5] = test system: Cryptococcus neoformans; experiment: Antifungal activity against Cryptococcus neoformans H99 assessed as fungal growth inhibition incubated for 48 hrs at 23 degC by alamarBlue dye based assay; format: functional; in short: as §2
[6] = test system: Cryptococcus neoformans; experiment: Antifungal activity against Cryptococcus neoformans H99 assessed as fungal growth inhibition incubated for 48 hrs at 37 degC by alamarBlue dye based assay; format: functional; in short: as §2

O=C1/C(=C/c2ccccc2)NC(=O)C2(O)CCCN12 (configuration not stated)
Activity [1]: inactive | Activity [2]: inactive

CC(C)C[C@H]1C(=O)N[C@@H](C(C)C)C(=O)N2CCC[C@H]2C(=O)N(C)[C@@H](Cc2ccccc2)C(=O)N[C@@H](C)C(=O)N(C)[C@@H](C(C)C)C(=O)N(C)[C@@H](CC(C)C)C(=O)N[C@@H](C(C)C)C(=O)N1C (cyclo(A[NMeV][NMeL]V[NMeL]VP[NMeF]))
Activity [1]: Active

O=C1N/C(=C\c2ccccc2)C(=O)N2CCCC12 (configuration not stated)
Activity [1]: inactive | Activity [2]: inactive

CN1C(=O)C2CCCN2C(=O)/C1=C/c1ccccc1 (configuration not stated)
Activity [1]: inactive | Activity [2]: inactive

CCC(C)[C@@H]1NC(=O)[C@H](CC(C)C)N(C)C(=O)[C@H](C(C)C)N(C)C(=O)[C@H](C)NC(=O)[C@H](Cc2ccccc2)N(C)C(=O)[C@@H]2CCCN2C(=O)[C@H](C(C)C)NC(=O)[C@H](CC(C)C)N(C)C1=O (some centres not stated) (cyclo(A[NMeV][NMeL][Ile(3ξ)][NMeL]VP[NMeF]))
Activity [1]: Active | Activity [2]: Active | MIC [3]: 128 µg/mL (≈ 141 µM) | MIC [4]: 64 µg/mL (≈ 70.4 µM) | MIC [5]: 128 µg/mL (≈ 141 µM) | MIC [6]: 8 µg/mL (≈ 8.8 µM)

O=C1N[C@@H](Cc2ccccc2)C(=O)N2CCC[C@@H]12
Activity [1]: inactive | Activity [2]: inactive

C[C@@H]1[C@H](O)[C@@H](C)/C=C/C=C/C=C/C=C/C=C/C=C/C=C/[C@H](O[C@@H]2O[C@H](C)[C@@H](O)[C@H](N)[C@@H]2O)C[C@@H]2O[C@](O)(C[C@@H](O)C[C@@H](O)[C@H](O)CC[C@@H](O)C[C@@H](O)CC(=O)O[C@H]1C)C[C@H](O)[C@H]2C(=O)O [AMPHOTERICIN B]
MIC [5]: 0.85 µg/mL (≈ 0.92 µM) | MIC [6]: 0.85 µg/mL (≈ 0.92 µM)
